How the values were obtained:
[1] = target: Major prion protein (Mus musculus) (UniProt P04925); assay: Antiprion activity against mouse recombinant PrP expressed in Fukuoka-1 stain infected mouse GT1-7 cells assessed as remaining PrP-res level at 10 uM after 72 hrs by Western blotting relative to control; type: cell-based
In short: (§1)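 GT+FK cells (GT1-7 neuronal line persistently infected with Fukuoka-1 agent) in DMEM/10% FBS, 37°C, 5% CO2; 1.5 × 10⁵ cells/well, dosed 15 h after plating with compound from fresh 10 mM DMSO stock (vehicle 0.1%) for 72 h. Lysates in Triton X-100/deoxycholate buffer adjusted to 2 mg/ml protein; PrP^Sc by Western blot with M-20 antibody, densitometry versus solvent control; effective if <70% of control; ≥2 independent experiments.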

[2] = target: Major prion protein (Mus musculus) (UniProt P04925); assay: Antiprion activity against mouse recombinant PrP expressed in Fukuoka-1 stain infected mouse GT1-7 cells at 10 uM after 72 hrs by Western blotting; type: cell-based; in short: as §1
Major prion protein = Major prion protein (Mus musculus, UniProt P04925); assay: Binding affinity to mouse recombinant PrP (121-231) after 10 mins by surface plasmon resonance assay
In short: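 Recombinant mouse PrP(121-231) immobilized on CM5 chip; compounds at various concentrations injected in HEPES-buffered saline (pH 7.4) with 0.1% P20 and 5% DMSO, 1 min at 30 μl/min, then buffer alone for 10 min. Blank-chip corrected; Kd fitted from concentration dependence of sensorgram response.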

[3] = Solubility of the compound; type: physicochemical

Sequence of Major prion protein (P04925 whole entry): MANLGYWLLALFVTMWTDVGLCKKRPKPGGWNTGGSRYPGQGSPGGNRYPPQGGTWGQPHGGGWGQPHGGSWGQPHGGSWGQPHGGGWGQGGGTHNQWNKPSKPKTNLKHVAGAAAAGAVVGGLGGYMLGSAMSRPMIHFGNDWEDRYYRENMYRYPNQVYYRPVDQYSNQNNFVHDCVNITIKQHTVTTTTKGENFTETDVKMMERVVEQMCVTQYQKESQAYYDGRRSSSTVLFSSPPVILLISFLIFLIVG
Sequence of Major prion protein (Mus musculus) (P04925 whole entry): as above

Compound | Activity [1] | further results
Cc1cccc2cc(C#N)c(N3CCCN(C(=O)C4CCC4)CC3)nc12 | 50.6% | 
Cc1cccc2cc3c(N)c(C(=O)NC4CCCC4)sc3nc12 | 41.9% | Activity [2]: < 70%; Kd (Major prion protein; read-out: Kd): 86.1 µM
O=C(CSc1nc2ccccc2[nH]1)NC1CCCc2ccccc21 (stereo not drawn) | 64.9% | 
CC1CCCCC1NC(=O)COc1ncnc2sc3c(c12)CCC3 (stereo not drawn) | 68.8% | 
O=C(CCc1nc2ccccc2c(=O)[nH]1)NC1CCCc2ccccc21 (stereo not drawn) | 65% | 
CC1Cc2ccccc2N1C(=O)COc1ncnc2sccc12 (stereo not drawn) | 67.4% | 
O=C(CN1C(=O)COc2ccccc21)N1CCCc2ccccc21 | 57.5% | 
CN1/C(=C/C(=O)Nc2cccs2)c2ccccc2CC1(C)C | 57.4% | 
CC1CCCCN1CC(=O)Nc1sc2c(c1C#N)CCCCC2 (stereo not drawn) | 58.8% | Kd (Major prion protein; read-out: Kd): 21.9 µM
CCCc1nc2ccccc2n1CC(=O)N1CCCc2ccccc21 | 67.2% | 
O=C(Cc1c[nH]c2ccccc12)NC1CCc2ccccc2C1 (stereo not drawn) | 55.3% | Kd (Major prion protein; read-out: Kd): 48.6 µM
O=C(COc1ncnc2ccccc12)NC1CCCc2ccccc21 (stereo not drawn) | 53% | 
Cc1ccc2c(c1)c1c(n2CC(O)CN2CCCCC2)C(=O)CCC1 (stereo not drawn) | 51.3% | 
Cc1cc2cc3c(cc2nc1SCCN1CCCCC1)OCCO3 | 47.4% | Activity [2]: < 70%; Kd (Major prion protein; read-out: Kd): 50.8 µM
O=C(COC(=O)c1c2c(nc3ccccc13)CCC2)NC1CCCC1 | 62.9% | 
CCC(C)C(NC(=O)c1ccccc1)C(=O)N1CCc2ccccc21 (stereo not drawn) | 36.8% | Activity [2]: < 70%; Kd (Major prion protein; read-out: Kd): 51.2 µM
CC(=O)N(Cc1ccccc1)Cc1cc2cccc(C)c2n2nnnc12 |  | Kd (Major prion protein): Not Active
O=C1c2cccc3cccc(c23)N1CC(=O)N1CC2CCC1C2 (stereo not drawn) | 65% | 
CCCCNc1nc2ccccc2n1CC(=O)N1CCc2ccccc21 | 37.3% | Activity [2]: < 70%; Kd (Major prion protein; read-out: Kd): 20 µM
N#Cc1c(NC(=O)c2cc3c(s2)CCCC3)sc2c1CCCC2 | 66.9% | 
C=CCNC(=O)NC(=O)CSc1nc2ccccc2n1CC(C)C |  | Kd (Major prion protein): Not Active
Cc1ccc(NC(=O)CN2C(=O)NC3(CCc4ccccc43)C2=O)cc1 (stereo not drawn) | 150% | 
O=C(CSc1ncnc2sc3c(c12)CCC3)NCC1CCCO1 (stereo not drawn) |  | Kd (Major prion protein): Not Active
O=C(CN1C(=O)NC2(CCCc3ccccc32)C1=O)N1CCCCC1 (stereo not drawn) | 67.1% | 
O=C(NCc1ccccn1)C1CC2c3ccccc3C1c1ccccc12 (stereo not drawn) | 54.7% | solubility [3]: Insoluble
O=C(Cc1coc2cc3c(cc12)CCC3)N1CCc2ccccc21 | 63.7% | 
Cc1cccc(NC(=O)N2CCCC2C(=O)NC2CCCC2)c1 (stereo not drawn) | 63.2% | 
